Results as given in ChEMBL document CHEMBL3868630, “Synthesis, anti-proliferative activity, SAR study, and preliminary in vivo toxicity study of substituted N,N'-bis(arylmethyl)benzimidazolium salts against a panel of non-small cell lung cancer cell lines” (Bioorg Med Chem, 2017).

Assays:
[1] = Cytotoxicity against human HOP62 cells assessed as cell growth at 10 uM after 48 hrs by SRB assay relative to control; format: functional; conditions: HOP-62, 48 h, read-out: Activity
[2] = Growth inhibition of human NCI-H522 cells after 48 hrs by SRB assay; format: functional; conditions: NCI-H522, 48 h
[3] = Cytotoxicity against human NCI-H226 cells assessed as cell growth at 10 uM after 48 hrs by SRB assay relative to control; format: functional; conditions: NCI-H226, 48 h, read-out: Activity
[4] = Growth inhibition of human NCI-H226 cells after 48 hrs by SRB assay; format: functional; conditions: NCI-H226, 48 h
[5] = Cytotoxicity against human NCI-H23 cells assessed as cell growth at 10 uM after 48 hrs by SRB assay relative to control; format: functional; conditions: NCI-H23, 48 h, read-out: Activity
[6] = Cytotoxicity against human EKVX cells assessed as cell growth at 10 uM after 48 hrs by SRB assay relative to control; format: functional; conditions: read-out: Activity
[7] = Growth inhibition of human EKVX cells after 48 hrs by SRB assay; format: functional
[8] = Growth inhibition of human NCI-H322M cells after 48 hrs by SRB assay; format: functional
[9] = Toxicity in C57BL/6 mouse assessed as mouse survival rate at 20 mg/kg, ip measured after 16 days; format: organism-based; conditions: in vivo
Method in brief: (§1)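 Male C57BL/6 mice, eight weeks old, housed three per cage on a 12 h light/dark cycle with food and water ad libitum, acclimated 5 days. Single IP injection on day 0 of 100 µL of a 4 mg/mL solution (0.4 mg, ~20 mg/kg assuming 20 g mice) in 20% 2-HPβCD sterile PBS. Vehicle controls were injected on days 0, 7, 14, 21 and 25. Mice were monitored and weighed daily.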

[10] = Cytotoxicity against human NCI-H460 cells assessed as decrease in cell viability after 72 hrs by MTT assay; format: functional, cell-based; conditions: NCI-H460, 72 h
Method in brief: (§2)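 Cells kept in RPMI 1640 with 10% FBS at 37 °C, 5% CO2, passaged every 2-3 days; seeded at 5,000-7,000 cells/well and left 24 h. Compounds dissolved in 1% DMSO, diluted in fresh medium to 1, 4, 16 and 32 µM, added in sextuplicate; 72 h exposure. MTT added for 3-4 h, medium removed, DMSO added for 15 min at 37 °C, OD read at 540 nm.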

[11] = Growth inhibition of human HOP62 cells after 48 hrs by SRB assay; format: functional; conditions: HOP-62, 48 h
[12] = Cytotoxicity against human HOP92 cells assessed as cell growth at 10 uM after 48 hrs by SRB assay relative to control; format: functional; conditions: HOP-92, 48 h, read-out: Activity
[13] = Cytotoxicity against human NCI-H1975 cells assessed as decrease in cell viability after 72 hrs by MTT assay; format: functional, cell-based; conditions: NCI-H1975, 72 h; method in brief: as §2
[14] = Growth inhibition of human NCI-H23 cells after 48 hrs by SRB assay; format: functional; conditions: NCI-H23, 48 h
[15] = Growth inhibition of human A549 cells after 48 hrs by SRB assay; format: functional; conditions: A549, 48 h
[16] = Aqueous solubility of the compound; format: physicochemical
[17] = Cytotoxicity against human A549 cells assessed as cell growth at 10 uM after 48 hrs by SRB assay relative to control; format: functional; conditions: A549, 48 h, read-out: Activity
[18] = Cytotoxicity against human A549 cells assessed as decrease in cell viability after 72 hrs by MTT assay; format: functional, cell-based; conditions: A549, 72 h; method in brief: as §2
[19] = Cytotoxicity against human HCC827 cells assessed as decrease in cell viability after 72 hrs by MTT assay; format: functional, cell-based; conditions: HCC827, 72 h; method in brief: as §2
[20] = Growth inhibition of human HOP92 cells after 48 hrs by SRB assay; format: functional; conditions: HOP-92, 48 h
[21] = Cytotoxicity against human NCI-H460 cells assessed as cell growth at 10 uM after 48 hrs by SRB assay relative to control; format: functional; conditions: NCI-H460, 48 h, read-out: Activity
Mus musculus [22] = test: Toxicity in C57BL/6 mouse assessed as weight loss at 20 mg/kg, ip measured on day 2; format: organism-based; conditions: in vivo
Method in brief: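 Male C57BL/6 mice, 8 weeks old, 3 per cage, 12 h light/dark, food and water ad libitum, acclimated 5 days. Single IP dose on day 0 of 100 µL of 4 mg/mL in 20% 2-HPβCD in sterile PBS (~20 mg/kg assuming 20 g mice). Vehicle controls got 100 µL 20% 2-HPβCD/PBS IP on days 0, 7, 14, 21, 25. Weighed and monitored daily.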

[23] = Growth inhibition of human NCI-H460 cells after 48 hrs by SRB assay; format: functional; conditions: NCI-H460, 48 h
Mus musculus [24] = test: Toxicity in C57BL/6 mouse assessed as increase in body mass at 20 mg/kg, ip measured after 16 days; format: organism-based; conditions: in vivo, 384 h; method in brief: as §1
[25] = Cytotoxicity against human NCI-H322M cells assessed as cell growth at 10 uM after 48 hrs by SRB assay relative to control; format: functional; conditions: read-out: Activity
[26] = Cytotoxicity against human NCI-H522 cells assessed as cell growth at 10 uM after 48 hrs by SRB assay relative to control; format: functional; conditions: NCI-H522, 48 h, read-out: Activity
[27] = read-out: LC50 (the source's name)

SMILES: COCCOCCOCc1n(Cc2ccc3ccccc3n2)c2ccccc2[n+]1Cc1ccc2ccccc2c1.[Br-]
- growth at 10 µM [1]: 11.7%
- GI50 [2]: 248 nM
- TGI [2]: 936 nM
- CC50 [2, 27]: 4590 nM
- growth at 10 µM [3]: 28.1%
- GI50 [4]: 874 nM
- LC50 [4]: 45200 nM
- TGI [4]: 4830 nM
- growth at 10 µM [5]: 1.03%
- growth at 10 µM [6]: 31%
- GI50 [7]: 1270 nM
- LC50 [7]: 50900 nM
- TGI [7]: 10800 nM
- GI50 [8]: 1080 nM
- TGI [8]: 7090 nM
- CC50 [8, 27]: 28600 nM
- survival at 384 h [9]: 33%
- IC50 [10]: 3000 nM
- GI50 [11]: 468 nM
- TGI [11]: 2520 nM
- CC50 [11, 27]: 9530 nM
- growth at 10 µM [12]: -18.2%
- IC50 [13]: < 1000 nM
- GI50 [14]: 386 nM
- LC50 [14]: 53500 nM
- TGI [14]: 10300 nM
- GI50 [15]: 748 nM
- LC50 [15]: 37100 nM
- TGI [15]: 10600 nM
- solubility [16]: 1900 µg/mL
- growth at 10 µM [17]: 22.5%
- IC50 [18]: 3000 nM
- IC50 [19]: 6000 nM
- GI50 [20]: 207 nM
- LC50 [20]: 5220 nM
- TGI [20]: 718 nM
- growth at 10 µM [21]: 7.94%
- Activity (Mus musculus [22]): Toxic
- GI50 [23]: 424 nM
- LC50 [23]: 5700 nM
- TGI [23]: 1560 nM
- Activity (Mus musculus [24]): 6%
- growth at 10 µM [25]: 26.8%
- growth at 10 µM [26]: 0.79%

SMILES: CCCc1n(Cc2ccc3ccccc3c2)c2ccccc2[n+]1Cc1ccc2ccccc2c1.[Br-]
- growth at 10 µM [1]: -55.4%
- GI50 [2]: 300 nM
- TGI [2]: 1050 nM
- growth at 10 µM [3]: -4.44%
- GI50 [4]: 373 nM
- TGI [4]: 1800 nM
- growth at 10 µM [5]: -12.9%
- growth at 10 µM [6]: -4.84%
- GI50 [7]: 653 nM
- TGI [7]: 2330 nM
- GI50 [8]: 1040 nM
- TGI [8]: 2310 nM
- IC50 [10]: 2000 nM
- GI50 [11]: 537 nM
- TGI [11]: 2030 nM
- growth at 10 µM [12]: -48.1%
- IC50 [13]: < 1000 nM
- GI50 [14]: 354 nM
- TGI [14]: 1600 nM
- GI50 [15]: 619 nM
- LC50 [15]: 5090 nM
- TGI [15]: 2040 nM
- solubility [16]: < 500 µg/mL
- growth at 10 µM [17]: -19.4%
- IC50 [18]: 2000 nM
- IC50 [19]: < 1000 nM
- GI50 [20]: 192 nM
- TGI [20]: 911 nM
- growth at 10 µM [21]: -76.1%
- GI50 [23]: 337 nM
- TGI [23]: 1360 nM
- growth at 10 µM [25]: 4.72%
- growth at 10 µM [26]: -60.1%
